# M4 antag: human M4 muscarinic receptor antagonists, primary screen, CHO cells, Fluo-8 calcium fluorescence; CHO-hM4 cells, ACh EC80; inhibition, % at 3 µM; hit rate 0.73% among 360,000;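 active = inhibition above its plate's cutoff, the mean inhibition of sample wells plus 3 SD, cut at about 27% in these data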;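 note: 0% = acetylcholine EC80 with DMSO and 100% = DMSO without agonist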
# Target sequence (P08173 whole entry, looked up): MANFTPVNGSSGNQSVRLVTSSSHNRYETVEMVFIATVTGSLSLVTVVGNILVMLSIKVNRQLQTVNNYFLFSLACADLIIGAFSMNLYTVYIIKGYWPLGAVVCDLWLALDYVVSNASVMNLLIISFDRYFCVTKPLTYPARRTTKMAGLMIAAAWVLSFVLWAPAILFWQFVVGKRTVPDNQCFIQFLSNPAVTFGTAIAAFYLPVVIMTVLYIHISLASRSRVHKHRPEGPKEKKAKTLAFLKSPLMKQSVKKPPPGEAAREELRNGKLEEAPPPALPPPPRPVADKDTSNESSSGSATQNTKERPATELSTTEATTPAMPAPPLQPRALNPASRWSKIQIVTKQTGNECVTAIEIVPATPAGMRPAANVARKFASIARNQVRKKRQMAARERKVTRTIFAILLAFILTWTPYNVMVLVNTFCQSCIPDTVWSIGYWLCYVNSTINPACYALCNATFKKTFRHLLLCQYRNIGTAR
# M5 antag: human M5 muscarinic receptor antagonists, primary screen, CHO cells, Fluo-8 calcium fluorescence | Muscarinic acetylcholine receptor M5 (Homo sapiens), P08912 | CHO-hM5 cells, ACh EC80 | inhibition, % at 3 µM | hit rate 0.59% among 360,000 | AID 624040, 2012;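 active = inhibition above a per-plate cutoff, the mean of that plate's test compounds plus 3 SD, cut at about 27% in these data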;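 note: 0% = acetylcholine EC80 with DMSO and 100% = DMSO without agonist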
# M4 PAM: human M4 muscarinic receptor positive allosteric modulators, primary screen, CHO-K1 cells, Fluo-8 calcium fluorescence | Muscarinic acetylcholine receptor M4 (Homo sapiens), P08173 | CHO-K1 hM4/Gqi5, ACh EC20; 0% = ACh EC20, 100% = maximal ACh | activation, % at 3 µM | hit rate 0.4% among 360,000 | AID 624126, 2012;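 active = activation above its plate's cutoff, the mean activation of sample wells plus 3 SD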
# M5 PAM: human M5 muscarinic receptor positive allosteric modulators, primary screen, CHO-K1 cells, Fluo-8 calcium fluorescence | Muscarinic acetylcholine receptor M5 (Homo sapiens), P08912 | CHO-K1 hM5, ACh EC20 PAM; 0% = ACh EC20, 100% = ACh EC100 | activation, % at 3 µM | hit rate 0.3% among 360,000 | AID 624038, 2012;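 active = activation above the run cutoff, the mean activation of all test compounds plus 3 SD, cut at about 18% in these data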
#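 System – CHO-K1 hM5 cells · Compound – 3 µM, single dose · Incubation – compound preincubation 140 s before EC20 acetylcholine addition · Technique – Fluo-8 calcium fluorescence · Measure – Max/basal fluorescence ratio as % of EC20–EC100 ACh window · Benchmarks – low control EC20 acetylcholine (0%), high control EC100 acetylcholine (100%) · Replication – singlicate, one well per test compound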
# M5 ag: human M5 muscarinic receptor agonists, primary screen, CHO-K1 cells, Fluo-8 calcium fluorescence; Muscarinic acetylcholine receptor M5 (Homo sapiens), P08912; CHO-K1 hM5 cells; 0% DMSO wells, 100% maximal acetylcholine response; activation, % at 3 µM; hit rate 0.19% among 360,000; AID 624037, 2012;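 active = activation above the run's mean over test compounds plus 3 SD, cut at about 23% in these data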;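 note: signal is peak over basal fluorescence ratio across the kinetic read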
# CHRM4 agonist: human M4 muscarinic receptor agonists, primary screen, CHO-K1 cells, Fluo-8 calcium fluorescence; Muscarinic acetylcholine receptor M4 (Homo sapiens), P08173; CHO-K1 hM4/Gqi5; vehicle 0%, full acetylcholine response 100%; activation, % at 3 µM; hit rate 0.14% among 360,000;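 active = activation above the run mean over all test wells plus 3 SD, cut at about 32% in these data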;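 note: peak over basal fluorescence ratio per well then scaled between controls; 0% = DMSO wells and 100% = acetylcholine at EC100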
# * marks the source's active call; other numbers are inactive results; ! = not confirmed by another sample. Most compounds without a hit are left out; they make up all but 1.8% or so of the library.
SMILES,M4 antag,M5 antag,M4 PAM,M5 PAM,M5 ag,CHRM4 agonist
O=C(COC(=O)c1ccc(Cl)c(S(=O)(=O)N2CCCCC2)c1)NC1CCCCC1,-6.7,-6.0,2.8,4.8,0.7,0.7
CC(C)CC(NC(=O)c1ccc(Cl)cc1Cl)C(=O)O (stereo not given),-1.8,-10.7,13.5,19.3*,-0.3,2.7
Fc1ccc(Nc2nc(-c3ccncc3)nc3ccccc23)cc1,2.1,4.3,23.6*,3.4,1.7,2.1
CCOc1ccc(C(=O)Nc2cc(-c3nc4ccccc4[nH]3)ccc2Cl)cc1[N+](=O)[O-],14.7,38.5*,-7.5,-14.8,3.5,11.6
OC(COC(c1ccccc1)c1ccccc1)CN1CCCCC1 (stereo not given),2.0,2.9,-3.6,-9.1,-11.3,1.6
COc1ccc(C(=O)Nn2c(SCc3ccc([N+](=O)[O-])cc3)nc3ccccc3c2=O)cc1,-21.0,5.8,-4.1,18.3*,-2.5,2.5
CS(=O)(=O)N1CCC(C(=O)Nc2ccc(Cl)cc2Cl)CC1,-0.3,6.2,2.1,0.3,0.3,0.5
COC(=O)[C@@]12C[C@@H](CC(=O)N3CCOCC3)C(=O)N(Cc3cccc4ccccc34)C1=CCC(C)(C)C2,16.9,10.2,7.3,-6.2,3.9,10.9
COC(=O)c1sc(NC(=O)OCc2ccccc2)nc1CCNC(=O)OC(C)(C)C,-1.1,2.5,0.6,-2.2,-1.1,2.1
O=C1NC(=O)C(c2ccccc2)(c2ccccn2)N1 (stereo not given),-2.6,11.3,3.8,-1.2,2.4,0.7
Cc1c(CCOC(=O)c2ccccc2)sc[n+]1Cc1ccccc1,63.8*,95.2*,-41.4,-22.1,-7.6,-0.7
CC(C)C[C@H]1CNC(=S)N1CC1CCN(CCCC2CCCC2)CC1,33.5*,16.8,-14.2,-17.8,-3.4,1.0
Cc1ccc2cc3cc(C(=O)NCCN4CCOCC4)oc3nc2c1,-5.9,-12.5,12.4,20.8*,1.6,2.5
Cc1ccc(C(=O)OCN2C(=O)c3ccccc3C2=O)o1,-2.1,-1.0,21.6*,-4.1,2.0,0.5
COc1cc(NC(=O)c2cccs2)c(OC)cc1NC(=O)Nc1ccc(F)cc1,-7.6,4.4,-3.3,-12.6,-2.9,3.2
O=C(O)c1cccc2c1-c1ccccc1/C2=N\Nc1ccccc1,-7.5,1.2,1.4,2.9,-3.2,0.6
Cc1cc(C)cc(N(CCC#N)C(=O)CSc2ncnc3sccc23)c1,-24.7,-0.5,6.7,-7.0,4.8,5.3
COc1ccc(CC(=O)Nc2cccc(-c3nnc(-c4ccc(C)cc4)o3)c2)cc1OC,1.9,-3.1,-10.1,-4.7,3.6,5.8
CC1CCc2c(sc3ncnc(SCC(=O)c4ccccc4)c23)C1 (stereo not given),-2.2,0.0,14.2,7.2,-3.6,0.0
COc1cccc(CN2CCC2(C)C(=O)Nc2ccc(Cl)c(Cl)c2)c1F (stereo not given),-21.4,8.2,-4.0,-7.6,-1.9,-0.9
O=C(COC(=O)CCc1nc2ccccc2s1)NC(=O)NCc1ccco1,-10.2,1.1,5.4,15.3,1.6,2.6
CCN(CC)c1ccc(S(=O)(=O)N2CCOCC2)cc1NC(=O)COC(=O)c1cccnc1SC,-7.0,-2.9,2.6,-1.7,0.2,-0.1
CCCCOc1ccc(C(=O)NCC(=O)NCCOc2ccccc2OC)cc1,7.8,19.1,3.3,-2.0,-1.8,0.6
COc1cccc(C(=O)N/N=C2/SCC(=O)N2CCc2ccc(OC)c(OC)c2)c1,7.5,-4.3,-4.8,-3.3,1.8,3.5
CC(O)(C(=O)c1ccccc1)c1ccccc1 (stereo not given),6.1,9.0,21.5,-4.4,-3.9,0.0
SMILES,M4 antag,M5 antag,M4 PAM,M5 PAM,M5 ag,CHRM4 agonist
CC(=O)Nc1cccc(C(=O)/C=C/c2ccc(N(C)C)cc2)c1,38.9*,34.4*,-21.7,-21.2,73.6*,67.9*
O=C(CN1C(=O)COc2ccccc21)NCc1ccc(C(=O)O)cc1,28.3*,3.0,9.8,-4.6,3.4,1.6
CCSc1nnc(NC(=O)CSc2nc3c(c(=O)n2CCOC)SC(C)C3)s1 (stereo not given),31.7*,2.2,-11.8,-8.1,0.1,0.2
Cc1ccc(S(=O)(=O)N(CCC(=O)NCc2ccc(S(N)(=O)=O)cc2)c2ccccc2)cc1,8.4,4.4,1.2,-0.5,-0.7,-0.1
COC(=O)C1=C(N)OC2=C(C(=O)CC(C)(C)C2)C1c1cccs1 (stereo not given),-6.9,-1.2,20.0*,4.4,-2.5,1.2
O=C(NCCCN1CCN(Cc2ccccc2)CC1)c1nnc(Cc2c(F)cccc2Cl)o1,12.9,-6.8,-20.8,5.2,-7.5,0.5
Cc1c(C(=O)Nc2ccncc2)sc2nc(-c3ccccc3)cn12,-5.6,4.6,-5.9,-13.2,10.1,26.5
COc1ccc(-c2n(CC(=O)OC3CC(C)CCC3C(C)C)c3ccccc3[n+]2C)cc1 (stereo not given),22.5,39.9*,-14.7,-17.6,-6.6,4.0
Oc1ccccc1NCC(O)Cn1ccc2ccccc21 (stereo not given),35.1*,8.9,17.8,6.3,-0.1,2.9
COc1ccc(NS(=O)(=O)c2ccc(C(=O)N(C)Cc3ccc(C)o3)cc2)cc1,-2.5,-2.2,-3.5,-4.1,27.5*,14.3
CCN(CC)CCSC(=O)C(c1ccccc1)c1ccccc1,96.0*,98.8*,-16.6,-19.0,-1.5,0.8
C[C@H](CO)N1C[C@H](C)[C@@H](CN(C)C(=O)OCc2ccccc2)OCc2cn(nn2)CCCC1=O,-31.4,-6.0,8.7,7.1,-1.3,1.1
CCCCCCN1Cc2ccccc2C1,1.7,7.3,-6.7,-2.4,-8.1,0.2
Cc1cc(C(=O)N2CCC(C)CC2)on1,9.2,6.3,23.9,18.4*,1.4,0.8
O=C(O)CSC1c2ccccc2C(=O)N1c1ccccc1 (stereo not given),-13.6,-4.2,0.4,37.5*,-7.0,0.1
Cc1ccc(C)c(N(CC(=O)NCc2ccco2)C(=O)CCC(=O)Nc2nccs2)c1,-19.9,3.4,1.2,-3.9,-2.5,1.6
Cc1csc(=O)n1CC(=O)OCc1nnc(-c2ccc([N+](=O)[O-])cc2)o1,-11.7,8.7,22.8*,3.3,3.4,1.9
CC(=O)c1ccc(NC(=O)Nc2cccc(Cl)c2)cc1,12.3,27.9*,-8.0,-20.8,8.3,14.8

# Compound activity as filed in PubChem.
